The values below come from publication PMC6160361 (Circulation, 2018).

Like-named read-outs stand apart in the source and are kept apart here.

Assay [1] has as its target DRB1*07:01 (Homo sapiens, UniProt P01903+P01911, A100R/A102G/A103Q/D57E/D86V/E43K/F76Y/K127E/L162R/M171V/P40G/Q125H/Q99D/R33Q/R42Y/R54Q/S133A/S66F/T210M/V115G/Y107V/Y59L/Y89S). As to the kind of experiment: MHC class II competitive inhibition binding assay, DRB1*07:01. To be noted: experimental competitive peptide binding. In a few lines:
(§1)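 Competitive inhibition assay using purified MHC class II molecules and a high-affinity radiolabelled MHC class II ligand. Binding given as IC50, taken as an approximation of Kd under the assay conditions. Test peptide stock in DMSO at 20 mg/ml, stored at −80°C.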

In assay [2] the target is DRB1*04:01 (Homo sapiens, UniProt P01903+P01911, A100K/A169T/F76Y/I96L/K127E/L162R/M171V/N62H/P40V/Q125Y/R42H/S133A/S149N/S66Y/V115G/V209L/W38E). As to the kind of experiment: MHC class II competitive binding assay, DRB1*04:01. To be noted: experimental competitive peptide binding. In a few lines:
as §1

Assay [3] has as its target DRB1*13:02 (Homo sapiens, UniProt P01903+P01911, A100E/A169T/K41T/L162R/M171V/P40S/Q125H/Q178H/Q39Y/Q99D/R42S/S66N/T262R/V115G/W38E/Y61H). In words: MHC class II competitive binding assay, DRB1*13:02. To be noted: experimental competitive peptide binding. In a few lines: as §1
The test system of assay [4] is p18-specific CD4^+ T cells in human PBMC. As to the kind of experiment: DRB1*07:01-p18 tetramer staining of human PBMC by flow cytometry. In kind it is cell-based. To be noted: sCVD N=14, no sCVD N=15. In general terms: A flow cytometer gives signals particle by particle.
The test system of assay [5] is DRB1*07:01-p18^+CD4^+ T cells. It counts as cell-based, human.
Assay [6] has as its system peritoneal CD4^+ T cells. In kind it is in vivo, mouse.
Assay [7] relates to peritoneal CD4^+ T cells. It counts as in vivo, mouse. To be noted: 1x CFA and 1x IFA, N=9-10.
For assay [8], the system named is peritoneal Tregs. In words: IL-10 production and Nrp-1 of Tregs after p18 immunization. It counts as in vivo, mouse. To be noted: N=7.
Assay [9] deals with peritoneal CD4^+ T cells. In words: TCR activation. It counts as in vivo, mouse.
The subject of assay [10] is p18:I-A^b+CD4^+ T cells (peritoneal). As to the kind of experiment: p18:I-A^b tetramer staining of peritoneal CD4^+ T cells, Nur77^GFP Apoe^−/− mice. It counts as in vivo, mouse.
The subject of assay [11] is p18:I-A^b+CD4^+ T cells (spleen). As to the kind of experiment: p18:I-A^b tetramer staining of splenic CD4^+ T cells. It counts as in vivo, mouse.
The subject of assay [12] is splenic CD4^+ T cells. As to the kind of experiment: IL-10 ELISPOT of splenic CD4^+ T cells restimulated with p18. In kind it is cell-based, mouse. Particulars: splenic CD4^+ T cells with antigen presenting cells and p18, 24 hours; 1xCFA and 1xIFA; N=9-10.
Assay [13] has as its system Apoe^−/− mice. In words: Aortic atherosclerosis. In kind it is in vivo, mouse. To be noted: 50 μg p18, 1xCFA + 4xIFA, western diet 13 weeks; vs adjuvant only; N=8-9.
Assay [14] is described as follows: Plasma lipid analysis of vaccinated Apoe^−/− mice. In kind it is in vivo, mouse. To be noted: Supplementary Figure 6; 1xCFA + 4xIFA. The essentials: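 Apoe−/− mice immunised 1xCFA + 4xIFA. Whole blood taken by cardiac puncture into EDTA at organ harvest and spun at 3000 × g for 15 min at 4°C. Plasma supernatant stored at −80°C to limit freeze/thaw, then sent for external lipid analysis.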

Assay [15] has as its system p18. To be noted: vaccinated Apoe^−/− mice; Supplementary Figure 7.
Assay [16] concerns atherosclerosis patients. Particulars: GLACIER trial; cited from earlier work.
Setting [17] is: spleen, vaccinated Apoe^−/− mice.

Regarding SLFFSAQPFEITAST [p18], in assay [1], the “binding to DRB1*07:01” value was “binds”. In assay [2], the “binding to DRB1*04:01” value was “binds”. Moreover, in assay [3], the “binding to DRB1*13:02” value was “binds”. Moreover, the “trend in p18-specific CD4^+ T cells in sCVD patients vs no sCVD” value in [4] is “did not reach statistical significance”. For the same molecule, the “Tregs co-expressing T-bet among DRB1*07:01-p18^+CD4^+ T cells” value in [5] (no sCVD) is 1.2±0.5%. Further, the “FoxP3^+Rorγt^+ cells among p18-specific CD4^+ T cells” value in assay [5] (patients with sCVD) was “significant increase”. Moreover, in [5] (sCVD donors, mean ± SEM), the “Tregs co-expressing RORγt among DRB1*07:01-p18^+CD4^+ T cells” value amounted to 8.8±3.7%. Further, in assay [5] (sCVD patients), the “Tregs co-expressing T-bet among DRB1*07:01-p18^+CD4^+ T cells” value is given as 4.1±1.4%. Also, in [5] (sCVD^− participants), the “Tregs co-expressing RORγt among DRB1*07:01-p18^+CD4^+ T cells” value was “almost undetectable”. Further, in assay [5] (women with no sCVD), the “fraction of p18-specific CD4^+ T cells that are FoxP3^+ Tregs” value is on record as “most”. In assay [6] (Apoe^−/− mice, peritoneal, N=6, compared with YFP result), the “FoxP3 by intracellular staining of CD4^+ T cells” value was “gave a similar result”. Moreover, the “CD25^+FoxP3^+CD4^+ T cells of all CD4^+ T cells” value in [6] (peritoneal cavity, FoxP3^YFPcreApoe^−/− mice, 2 weeks after immunization, 1xCFA s.c. + 1xIFA i.p., from ~6%, N=7) was ~ 12%. The “abundance of Tregs in peritoneal cavity” value in assay [7] (Apoe^−/− mice on CD or WD) is on record as “significantly increased”. Besides, the “FoxP3^+Tbet^+ cells in peritoneal cavity” value in [7] (CD or WD) is recorded as “increased”. In addition, the “FoxP3^+GATA3^+ cells in peritoneal cavity” value in [7] was “only observed in mice fed CD and not in mice fed WD”. Also, in [8] (FoxP3^+CD4^+ cells, vs adjuvant), the “IL-10-producing cells among all Tregs” value is “significant expansion”. The “inducible Tregs (Nrp-1 negative) among classical Tregs” value in assay [8] is reported as “Most”. Also, the “IL-10-producing iTregs (Nrp-1^−FoxP3^+CD4^+)” value in [8] (p18 immunized, from ~12%) is recorded as ~ 25%. For the same molecule, in assay [9] (mice immunized with p18, 24 hours after restimulation), the “Nur77^GFP+ frequency among CD25^+FoxP3^+ Tregs vs all CD4^+ T cells” value is “further elevated”. Further, the “CD25^+FoxP3^+ Tregs in Nur77^GFP+ activated cell population” value in assay [9] (p18 immunized mice, N=5-6, adjuvant only showed a similar fraction) is given as “significantly enriched”. Moreover, the “peritoneal p18:I-A^b+CD4^+ T cells, p18-immunized vs adjuvant” value in [10] (Apoe^−/− mice fed CD or WD, Supplementary Figure 5) is on record as “did not observe any significant differences”. Moreover, the “ApoB p18-specific (PE- and APC-double positive) CD4^+ T cells” value in assay [10] (increase vs adjuvant only, peritoneal, 1x CFA and 1x IFA, N=5-6) is ~ 3 -fold. Further, the “CD25^+FoxP3^+ Tregs among p18:I-A^b+CD4^+ T cells” value in assay [10] (peritoneal, p18 immunized, N=5-6) was found to be 40%. Also, in assay [10] (peritoneal, N=5-6), the “Nur77^GFP+ cells among p18:I-A^b+CD4^+ T cells” value was “highly enriched”. Moreover, the “CD25^+FoxP3^+ Tregs among p18:I-A^b–CD4^+ T cells” value in [10] (tetramer-negative cells, peritoneal, p18 immunized, N=5-6) is on record as 9%. In addition, the “p18:I-A^b+CD4^+ T cells in spleen” value in assay [11] (IL-10^GFP Apoe^−/− mice, N=4-5) is “increased”. For the same molecule, the “FoxP3 expression of splenic p18:I-A^b+CD4^+ T cells vs adjuvant” value in [11] (N=9-10) is “significantly more”. Further, the “splenic bulk FoxP3^+CD4^+ T cells vs adjuvant only” value in [11] (data not shown) was “did not find a significant difference”. Besides, the “IL-10 production of p18:I-A^b+FoxP3^+CD4^+ T cells” value in assay [11] (spleen, IL-10^GFP Apoe^−/− mice, N=4-5) was “significantly more than in adjuvant-only controls”. Moreover, the “IL-10 production of p18:I-A^b–FoxP3^+CD4^+ T cells” value in [11] (spleen, tetramer-negative, N=4-5) was “did not increase”. In [11] (setting [17]), the “central memory cells (CD62L^+CD44^+) among memory p18:I-A^b+CD4^+ T cells” value stood at 20%, the “effector memory cells (CD62L^−CD44^+) among memory p18:I-A^b+CD4^+ T cells” value stood at 80% and the “p18:I-A^b+CD4^+ T cells with memory phenotype (CD44^+)” value is listed as “Most”. The “IL-10^+ spots (ELISPOT) vs adjuvant only” value in assay [12] is given as “significantly more”. Further, in [13], the “reduction of lesion size, aortic arch” value is listed as ~ 35% and the “reduction of lesion size, whole aorta” value is listed as ~ 35%. Further, in [14], the plasma lipids entry is reported as “unchanged”. Besides, in assay [15], the “IgG1 antibodies to p18 in plasma” value is “detected” and the “IgG2c antibodies to p18 in plasma” value is recorded as “detected”.

B1: recombinant IgG1 antibody to oxLDL: recombinant IgG1 antibody to oxLDL infused in the GLACIER trial (antibody, chains of the INN, looked up, V domains shown)
VH: EVQLLESGGGLVQPGGSLRLSCAASGFTFSNAWMSWVRQAPGKGLEWVSSISVGGHRTYYADSVKGRSTISRDNSKNTLYLQMNSLRAEDTAVYYCARIRVGPSGGAFDYWGQGTLVTVSS
VL: QSVLTQPPSASGTPGQRVTISCSGSNTNIGKNYVSWYQQLPGTAPKLLIYANSNRPSGVPDRFSGSKSGTSASLAISGLRSEDEADYYCASWDASLNGWVFGGGTKLTVL
B1: the “efficacy in imaging studies” value in assay [16] is listed as “failed to show efficacy”.
